Measurements published in ChEMBL document CHEMBL5518184, “Structural basis for specific inhibition of salicylate synthase from Mycobacterium abscessus” (Eur J Med Chem, 2024).

Key:
[1] = tested on: Mycobacteroides abscessus; test: Inhibition of Mycobacterium abscessus ATCC 19977 salicylate synthase expressed in Escherichia coli BL21 (DE3) cells using chorismic acid as substrate assessed as residual activity at 100 uM by fluorimetric assay relative to control
Method in brief: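 Enzyme purified by IMAC and gel filtration, used at 1–2 μM in 50 mM Hepes pH 7.5 with 5 mM MgCl₂ at 37 °C. Reaction started with 50 μM chorismic acid; fluorescence read at Ex 305 / Em 420 nm. Compound tested at a fixed 100 μM; percent residual activity recorded.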

[2] = Inhibition of Mycobacterium abscessus ATCC 19977 salicylate synthase expressed in Escherichia coli BL21 (DE3) cells using chorismic acid as substrate by fluorimetric assay; design: species or system Mycobacteroides abscessus
Method in brief: (§1)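 Purified enzyme (IMAC plus gel filtration) at 1–2 μM in 50 mM Hepes pH 7.5, 5 mM MgCl₂, 37 °C, with 50 μM chorismic acid; fluorimetric read-out at Ex 305 / Em 420 nm. IC50 measured over 0.1–200 μM inhibitor for compounds leaving under 30 % residual activity at 100 μM, fitted as A[I] = A[0]·(1 − [I]/([I]+IC50)).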

[3] = Inhibition of Mycobacterium tuberculosis salicylate synthase expressed in Escherichia coli BL21 cells using chorismic acid as substrate by fluorimetric assay
Method in brief: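 Purified recombinant enzyme, 1–2 μM, in 50 mM Hepes pH 7.5, 5 mM MgCl₂ at 37 °C, with 50 μM chorismic acid. Fluorescence read at Ex 305 nm / Em 420 nm. Run only for compounds with residual activity below 30 % at 100 μM. Activity measured across 0.1–200 μM inhibitor and IC50 fitted as A[I] = A[0]·(1 − [I]/([I]+IC50)).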

[4] = tested on: Mycobacterium tuberculosis; test: Inhibition of Mycobacterium tuberculosis salicylate synthase expressed in Escherichia coli BL21 cells using chorismic acid as substrate assessed as residual activity at 100 uM by fluorimetric assay relative to control
Method in brief: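 Recombinant His-purified enzyme (IMAC plus gel filtration), 1–2 μM, in 50 mM Hepes pH 7.5, 5 mM MgCl₂ at 37 °C. Reaction started with chorismic acid at a subsaturating 50 μM. Compound tested at a fixed 100 μM. Fluorescence monitored at Ex 305 nm / Em 420 nm, and activity expressed as % residual activity.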

[5] = Inhibition of Mycobacterium abscessus ATCC 19977 salicylate synthase expressed in Escherichia coli BL21 (DE3) cells by fluorimetric assay; design: species or system Mycobacteroides abscessus; method in brief: as §1
[6] = Inhibition of Mycobacterium abscessus ATCC 19977 salicylate synthase expressed in Escherichia coli BL21 (DE3) cells using chorismic acid as substrate in presence of BSA by fluorimetric assay; design: species or system Mycobacteroides abscessus
Method in brief: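 IC50 determined in the standard fluorimetric chorismate assay (1–2 μM enzyme, 50 mM Hepes pH 7.5, 5 mM MgCl₂, 37 °C, 50 μM chorismic acid, Ex 305 / Em 420 nm) with 0.1 mg/mL BSA added.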

[7] = Inhibition of Mycobacterium abscessus ATCC 19977 salicylate synthase expressed in Escherichia coli BL21 (DE3) cells using chorismic acid as substrate in presence of DTT by fluorimetric assay; design: species or system Mycobacteroides abscessus
Method in brief: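 IC50 determined in the standard fluorimetric chorismate assay (1–2 μM enzyme, 50 mM Hepes pH 7.5, 5 mM MgCl₂, 37 °C, 50 μM chorismic acid) with 100 μM DTT added to rule out cysteine reactivity.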

[8] = Inhibition of Mycobacterium abscessus ATCC 19977 salicylate synthase expressed in Escherichia coli BL21 (DE3) cells using chorismic acid as substrate in presence of Triton X-100 by fluorimetric assay; design: species or system Mycobacteroides abscessus
Method in brief: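 IC50 determined in the standard fluorimetric chorismate assay (1–2 μM enzyme, 50 mM Hepes pH 7.5, 5 mM MgCl₂, 37 °C, 50 μM chorismic acid) with 0.01 % (v/v) Triton X-100 added as detergent.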

[9] = Cytotoxicity against human fibroblast assessed as viable cells at 10 uM incubated for 96 hrs by MTS assay relative to control; type: toxicity, cell-based; details: human fibroblasts, read-out: Activity
Method in brief: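 Juvenile human foreskin fibroblasts grown in DMEM with 10 % FBS, 1 % L-glutamine and penicillin/streptomycin; 1 × 10⁴ cells/well, treated after 24 h at 0.5, 1, 5 and 10 μM. After 96 h, viability read by MTS at 490 nm and expressed as percent of untreated cells; three independent experiments.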

Compound	Activity [1]	IC50 [2]	IC50 [3]	Activity [4]	further results
CS(=O)(=O)c1cccc(-c2ccc(C(=O)O)o2)c1	5.4%	3.6 µM	34.9 µM	25.8%	–
O=C(O)c1ccc(-c2cccc(C(F)(F)F)c2)o1	35%	–	–	42%	–
NS(=O)(=O)c1ccc(-c2ccc(C(=O)O)o2)cc1	16%	19.3 µM	–	–	–
O=C(O)c1ccc(-c2cccc(Cl)c2)o1	88.3%	–	–	102%	–
N#Cc1cccc(-c2ccc(C(=O)O)o2)c1	3.2%	12.1 µM	6.3 µM	3.1%	–
Cc1cccc(-c2ccc(C(=O)O)o2)c1	54.7%	–	–	104%	–
CNC(=O)c1cccc(-c2ccc(C(=O)O)o2)c1	53.3%	–	–	84%	–
NS(=O)(=O)c1ccccc1-c1ccc(C(=O)O)o1	97.1%	–	–	–	–
NC(=O)c1cccc(-c2ccc(C(=O)O)o2)c1	25.8%	42.9 µM	31.4 µM	20.9%	–
O=C(O)c1ccc(-c2cccc(O)c2)o1	65%	–	–	70.4%	–
NS(=O)(=O)c1cccc(-c2cccc(C(=O)O)c2)c1	89.4%	–	–	–	–
COC(=O)c1ccc(-c2cccc(S(N)(=O)=O)c2)o1	55.3%	–	–	–	–
O=C(O)c1ccc(-c2ccc(C(F)(F)F)cc2C(F)(F)F)o1	–	–	–	–	IC50 [5]: ~5 µM
O=C(O)c1cccc(-c2ccc(C(=O)O)o2)c1	33.3%	–	35.2 µM	27.2%	–
NS(=O)(=O)c1cccc(-c2ccc(C(=O)O)o2)c1	0.6%	2.6 µM	39.7 µM	28.6%	IC50 [6]: 2800 nM; IC50 [7]: 3.3 µM; IC50 [8]: 2800 nM; viability at 96 h, 10 µM [9]: 99.5%
Nc1cccc(-c2ccc(C(=O)O)o2)c1	48.3%	–	–	65.8%	–
